Measured values published in ChEMBL document CHEMBL5724801, “EUbOPEN Chemogenomics Library - Multiplex” (2024).
Where “and” joins values, the source holds several entries; their conditions need not be identical. Identical values can stand only once.

System: U2OS
Assay: Multiplex assay against U2OS
Assay type: toxicity, cell-based
Conditions: human
In short: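 Compound was added to live cells that had been stained at seeding with Hoechst33342, BioTracker Green Microtubule Cytoskeleton Dye, MitoTracker Red and Annexin V Alexa Fluor 680, and imaging followed on a CQ1 microscope at 37°C and 5% CO2. CellPathfinder machine-learning gating divided cells into Hoechst high-intensity objects or normal cells, normal cells into healthy, pyknosed or fragmented nuclei, and pyknosed cells into mitotic or apoptotic. Tubulin, mitochondrial-mass and membrane-permeability phenotypes are per cents of healthy-nucleus cells.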

[1] = 12 h, 1 µM, compound concentration 1 uM
[2] = 12 h, 10 µM, compound concentration 10 uM
[3] = 24 h, 1 µM, compound concentration 1 uM
[4] = 24 h, 10 µM, compound concentration 10 uM
[5] = 48 h, 1 µM, compound concentration 1 uM
[6] = 48 h, 10 µM, compound concentration 10 uM

Compound: Br.CS(=O)(=O)Nc1c(O)ccc2c1CCCC2C1=NCCN1 (centres undefined)
- Population Apoptotic (%) [1]: 63% and 80%
- Population Fragmented Nuclei (%) [1]: 20% and 13%
- Population Healthy Nuclei (%) [1]: 75% and 82%
- Population Hoechst High Intensity Objects (%) [1]: 2% and 0%
- Population Membrane Permeable-Phenotype (%) [1]: 3% and 5%
- Population Mitochondria Different-Phenotype (%) [1]: 2% and 1%
- Population Mitotic Cells (%) [1]: 36% and 20%
- Population Normal (%) [1]: 97% and 100%
- Population Pyknosed Nuclei (%) [1]: 3%
- Population Tubulin-Different-Phenotype (%) [1]: 2% and 1%
- Total Cell Count [1]: 288 and 151
- Population Apoptotic (%) [2]: 69% and 100%
- Population Fragmented Nuclei (%) [2]: 36% and 22%
- Population Healthy Nuclei (%) [2]: 57% and 75%
- Population Hoechst High Intensity Objects (%) [2]: 1% and 0%
- Population Membrane Permeable-Phenotype (%) [2]: 8% and 6%
- Population Mitochondria Different-Phenotype (%) [2]: 0% and 6%
- Population Normal (%) [2]: 98% and 100%
- Population Pyknosed Nuclei (%) [2]: 6% and 2%
- Population Tubulin-Different-Phenotype (%) [2]: 1%
- Total Cell Count [2]: 215 and 84
- Population Apoptotic (%) [3]: 76% and 92%
- Population Fragmented Nuclei (%) [3]: 18% and 14%
- Population Healthy Nuclei (%) [3]: 73% and 78%
- Population Hoechst High Intensity Objects (%) [3]: 2% and 1%
- Population Membrane Permeable-Phenotype (%) [3]: 3% and 7%
- Population Mitochondria Different-Phenotype (%) [3]: 2%
- Population Normal (%) [3]: 97% and 98%
- Population Pyknosed Nuclei (%) [3]: 7%
- Population Tubulin-Different-Phenotype (%) [3]: 2% and 4%
- Total Cell Count [3]: 341 and 185
- Population Apoptotic (%) [4]: 86% and 100%
- Population Fragmented Nuclei (%) [4]: 31% and 16%
- Population Healthy Nuclei (%) [4]: 62% and 80%
- Population Hoechst High Intensity Objects (%) [4]: 2% and 0%
- Population Membrane Permeable-Phenotype (%) [4]: 5% and 3%
- Population Mitochondria Different-Phenotype (%) [4]: 1% and 4%
- Population Mitotic Cells (%) [4]: 13% and 0%
- Population Normal (%) [4]: 97% and 100%
- Population Pyknosed Nuclei (%) [4]: 6% and 2%
- Population Tubulin-Different-Phenotype (%) [4]: 2% and 3%
- Total Cell Count [4]: 240 and 103
- Population Apoptotic (%) [5]: 74% and 81%
- Population Fragmented Nuclei (%) [5]: 14% and 13%
- Population Healthy Nuclei (%) [5]: 78% and 76%
- Population Hoechst High Intensity Objects (%) [5]: 1%
- Population Membrane Permeable-Phenotype (%) [5]: 2% and 5%
- Population Mitochondria Different-Phenotype (%) [5]: 2%
- Population Mitotic Cells (%) [5]: 25% and 18%
- Population Normal (%) [5]: 98%
- Population Pyknosed Nuclei (%) [5]: 6% and 10%
- Population Tubulin-Different-Phenotype (%) [5]: 2% and 1%
- Total Cell Count [5]: 484 and 253
- Population Apoptotic (%) [6]: 90% and 100%
- Population Fragmented Nuclei (%) [6]: 23% and 17%
- Population Healthy Nuclei (%) [6]: 70% and 74%
- Population Hoechst High Intensity Objects (%) [6]: 1% and 0%
- Population Membrane Permeable-Phenotype (%) [6]: 5% and 3%
- Population Mitochondria Different-Phenotype (%) [6]: 1% and 6%
- Population Mitotic Cells (%) [6]: 10% and 0%
- Population Normal (%) [6]: 98% and 100%
- Population Pyknosed Nuclei (%) [6]: 6% and 7%
- Population Tubulin-Different-Phenotype (%) [6]: 2%
- Total Cell Count [6]: 333 and 152

Compound: Cc1sc2c(c1C)C(c1ccc(Cl)cc1)=N[C@H](CC(=O)OC(C)(C)C)c1nnc(C)n1-2
- Population Apoptotic (%) [1]: 81% and 71%
- Population Fragmented Nuclei (%) [1]: 28% and 16%
- Population Healthy Nuclei (%) [1]: 63% and 77%
- Population Hoechst High Intensity Objects (%) [1]: 2% and 4%
- Population Membrane Permeable-Phenotype (%) [1]: 7%
- Population Mitochondria Different-Phenotype (%) [1]: 4% and 2%
- Population Mitotic Cells (%) [1]: 18% and 28%
- Population Normal (%) [1]: 97% and 95%
- Population Pyknosed Nuclei (%) [1]: 8% and 6%
- Population Tubulin-Different-Phenotype (%) [1]: 4%
- Total Cell Count [1]: 256 and 120
- Population Apoptotic (%) [2]: 51% and 90%
- Population Fragmented Nuclei (%) [2]: 32% and 22%
- Population Healthy Nuclei (%) [2]: 56% and 68%
- Population Hoechst High Intensity Objects (%) [2]: 2% and 0%
- Population Mitochondria Different-Phenotype (%) [2]: 35% and 24%
- Population Normal (%) [2]: 97% and 100%
- Population Pyknosed Nuclei (%) [2]: 11% and 8%
- Total Cell Count [2]: 240 and 118
- Population Apoptotic (%) [3]: 77% and 75%
- Population Fragmented Nuclei (%) [3]: 22% and 20%
- Population Healthy Nuclei (%) [3]: 69% and 70%
- Population Hoechst High Intensity Objects (%) [3]: 0% and 3%
- Population Membrane Permeable-Phenotype (%) [3]: 5%
- Population Mitochondria Different-Phenotype (%) [3]: 1% and 2%
- Population Mitotic Cells (%) [3]: 22% and 25%
- Population Normal (%) [3]: 99% and 96%
- Population Pyknosed Nuclei (%) [3]: 7% and 8%
- Population Tubulin-Different-Phenotype (%) [3]: 1% and 2%
- Total Cell Count [3]: 280 and 149
- Population Apoptotic (%) [4]: 83% and 76%
- Population Fragmented Nuclei (%) [4]: 29% and 24%
- Population Healthy Nuclei (%) [4]: 57% and 65%
- Population Hoechst High Intensity Objects (%) [4]: 2% and 0%
- Population Membrane Permeable-Phenotype (%) [4]: 17% and 7%
- Population Mitochondria Different-Phenotype (%) [4]: 17% and 25%
- Population Mitotic Cells (%) [4]: 16% and 23%
- Population Normal (%) [4]: 97% and 99%
- Population Pyknosed Nuclei (%) [4]: 13% and 10%
- Population Tubulin-Different-Phenotype (%) [4]: 8% and 3%
- Total Cell Count [4]: 280 and 130
- Population Apoptotic (%) [5]: 77% and 96%
- Population Fragmented Nuclei (%) [5]: 20% and 21%
- Population Healthy Nuclei (%) [5]: 72% and 64%
- Population Hoechst High Intensity Objects (%) [5]: 1% and 3%
- Population Membrane Permeable-Phenotype (%) [5]: 5% and 7%
- Population Mitochondria Different-Phenotype (%) [5]: 2% and 7%
- Population Normal (%) [5]: 98% and 96%
- Population Pyknosed Nuclei (%) [5]: 6% and 14%
- Population Tubulin-Different-Phenotype (%) [5]: 2% and 5%
- Total Cell Count [5]: 415 and 228
- Population Apoptotic (%) [6]: 86% and 89%
- Population Fragmented Nuclei (%) [6]: 23% and 20%
- Population Healthy Nuclei (%) [6]: 57% and 68%
- Population Hoechst High Intensity Objects (%) [6]: 2% and 1%
- Population Membrane Permeable-Phenotype (%) [6]: 11%
- Population Mitochondria Different-Phenotype (%) [6]: 7% and 8%
- Population Mitotic Cells (%) [6]: 13% and 10%
- Population Normal (%) [6]: 97% and 98%
- Population Pyknosed Nuclei (%) [6]: 18% and 11%
- Population Tubulin-Different-Phenotype (%) [6]: 5% and 3%
- Total Cell Count [6]: 342 and 174

Compound: CN(C)c1ccnc2sc3c(=O)n(N4CCCCCC4)cnc3c12
- Population Apoptotic (%) [1]: 81% and 87%
- Population Fragmented Nuclei (%) [1]: 19% and 16%
- Population Healthy Nuclei (%) [1]: 72% and 77%
- Population Hoechst High Intensity Objects (%) [1]: 1%
- Population Membrane Permeable-Phenotype (%) [1]: 4% and 6%
- Population Mitochondria Different-Phenotype (%) [1]: 2%
- Population Mitotic Cells (%) [1]: 18% and 12%
- Population Normal (%) [1]: 98%
- Population Pyknosed Nuclei (%) [1]: 7% and 6%
- Population Tubulin-Different-Phenotype (%) [1]: 2%
- Total Cell Count [1]: 284 and 132
- Population Apoptotic (%) [2]: 41% and 88%
- Population Fragmented Nuclei (%) [2]: 30% and 18%
- Population Healthy Nuclei (%) [2]: 56% and 71%
- Population Hoechst High Intensity Objects (%) [2]: 4% and 5%
- Population Membrane Permeable-Phenotype (%) [2]: 30% and 23%
- Population Mitochondria Different-Phenotype (%) [2]: 14% and 27%
- Population Normal (%) [2]: 95% and 94%
- Population Pyknosed Nuclei (%) [2]: 12% and 9%
- Population Tubulin-Different-Phenotype (%) [2]: 20% and 22%
- Total Cell Count [2]: 249 and 101
- Population Apoptotic (%) [3]: 87% and 72%
- Population Fragmented Nuclei (%) [3]: 16% and 15%
- Population Healthy Nuclei (%) [3]: 72% and 76%
- Population Hoechst High Intensity Objects (%) [3]: 2%
- Population Membrane Permeable-Phenotype (%) [3]: 3% and 6%
- Population Mitochondria Different-Phenotype (%) [3]: 3%
- Population Mitotic Cells (%) [3]: 12% and 27%
- Population Normal (%) [3]: 97%
- Population Pyknosed Nuclei (%) [3]: 10% and 7%
- Population Tubulin-Different-Phenotype (%) [3]: 1% and 4%
- Total Cell Count [3]: 326 and 150
- Population Apoptotic (%) [4]: 68% and 100%
- Population Fragmented Nuclei (%) [4]: 28% and 11%
- Population Healthy Nuclei (%) [4]: 56% and 75%
- Population Hoechst High Intensity Objects (%) [4]: 4% and 3%
- Population Membrane Permeable-Phenotype (%) [4]: 22% and 23%
- Population Mitochondria Different-Phenotype (%) [4]: 15% and 25%
- Population Normal (%) [4]: 95% and 96%
- Population Pyknosed Nuclei (%) [4]: 15% and 13%
- Population Tubulin-Different-Phenotype (%) [4]: 14% and 24%
- Total Cell Count [4]: 260 and 108
- Population Apoptotic (%) [5]: 90% and 92%
- Population Fragmented Nuclei (%) [5]: 17% and 15%
- Population Healthy Nuclei (%) [5]: 74% and 72%
- Population Hoechst High Intensity Objects (%) [5]: 2%
- Population Membrane Permeable-Phenotype (%) [5]: 4% and 5%
- Population Mitochondria Different-Phenotype (%) [5]: 1% and 5%
- Population Mitotic Cells (%) [5]: 9% and 7%
- Population Normal (%) [5]: 97%
- Population Pyknosed Nuclei (%) [5]: 8% and 11%
- Population Tubulin-Different-Phenotype (%) [5]: 2%
- Total Cell Count [5]: 486 and 239
- Population Apoptotic (%) [6]: 68% and 72%
- Population Fragmented Nuclei (%) [6]: 28% and 15%
- Population Healthy Nuclei (%) [6]: 57% and 61%
- Population Hoechst High Intensity Objects (%) [6]: 4% and 9%
- Population Membrane Permeable-Phenotype (%) [6]: 15% and 21%
- Population Mitochondria Different-Phenotype (%) [6]: 11% and 19%
- Population Mitotic Cells (%) [6]: 31% and 27%
- Population Normal (%) [6]: 95% and 90%
- Population Pyknosed Nuclei (%) [6]: 14% and 22%
- Total Cell Count [6]: 325 and 140
